Laboratory results from ChEMBL document CHEMBL1144714, “Reaction of rosmarinic acid with nitrite ions in acidic conditions: discovery of nitro- and dinitrorosmarinic acids as new anti-HIV-1 agents” (J Med Chem, 2008).

Tests used:
[1] = Cytotoxicity against human MT4 cells by MTT method; type: cell-based
How it was run: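 Uninfected MT-4 lymphocytes run in parallel with the antiviral assay, with 5-fold serial compound dilutions. Viability read by MTT reduction to formazan, measured spectrophotometrically. CC50 = concentration reducing MT-4 viability by 50%.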

[2] = target: Human immunodeficiency virus type 1 reverse transcriptase (Human immunodeficiency virus 1, UniProt Q72547); assay: Inhibition of HIV1 reverse transcriptase
[3] = tested on: Human immunodeficiency virus 1; assay: Antiviral activity against HIV1 3B infected in human MT4 cells assessed as reduction of virus-induced cytopathogenicity by MTT assay; type: functional, organism-based; conditions: Human immunodeficiency virus 1, 3B
How it was run: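 MT-4 lymphocytes infected with 100–300 CCID50 of HIV-1 IIIB stock (CCID50 titrated on MT-4 cells), in the presence of 5-fold serial compound dilutions. Protection against virus-induced cytopathic effect read by MTT reduction to formazan, measured spectrophotometrically. EC50 = concentration giving 50% protection against CPE.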

[4] = target: T1, Human immunodeficiency virus type 1 integrase (Human immunodeficiency virus 1, UniProt Q7ZJM1); assay: Inhibition of HIV1 integrase using labelled oligonucleotide substrate in presence of bovine serum albumin by ELISA
T1 sequence (Q7ZJM1 whole entry): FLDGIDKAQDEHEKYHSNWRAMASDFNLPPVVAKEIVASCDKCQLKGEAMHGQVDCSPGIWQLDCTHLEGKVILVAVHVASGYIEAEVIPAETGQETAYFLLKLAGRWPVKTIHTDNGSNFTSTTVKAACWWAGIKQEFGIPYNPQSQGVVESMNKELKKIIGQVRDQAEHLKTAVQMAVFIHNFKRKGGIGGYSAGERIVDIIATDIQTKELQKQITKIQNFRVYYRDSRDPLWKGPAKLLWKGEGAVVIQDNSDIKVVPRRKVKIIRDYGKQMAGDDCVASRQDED

[5] = Selectivity index, ratio of CC50 for human MT4 cells to EC50 for HIV1 3B; type: functional
How it was run: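 Ratio CC50/EC50 from parallel MT-4/MTT assays. CC50 comes from uninfected MT-4 cells and EC50 from MT-4 cells infected with 100–300 CCID50 of HIV-1 IIIB. Both assays used 5-fold serial dilutions.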

[6] = target: T1, Human immunodeficiency virus type 1 integrase; assay: Inhibition of HIV1 integrase 3'-processing activity using labelled oligonucleotide substrate by ELISA
[7] = target: Albumin (Bos taurus, UniProt P02769); assay: Binding affinity to BSA by fluorescence quenching assay; type: ADME; conditions: cattle, isolated protein
Albumin, sequence (P02769 whole entry): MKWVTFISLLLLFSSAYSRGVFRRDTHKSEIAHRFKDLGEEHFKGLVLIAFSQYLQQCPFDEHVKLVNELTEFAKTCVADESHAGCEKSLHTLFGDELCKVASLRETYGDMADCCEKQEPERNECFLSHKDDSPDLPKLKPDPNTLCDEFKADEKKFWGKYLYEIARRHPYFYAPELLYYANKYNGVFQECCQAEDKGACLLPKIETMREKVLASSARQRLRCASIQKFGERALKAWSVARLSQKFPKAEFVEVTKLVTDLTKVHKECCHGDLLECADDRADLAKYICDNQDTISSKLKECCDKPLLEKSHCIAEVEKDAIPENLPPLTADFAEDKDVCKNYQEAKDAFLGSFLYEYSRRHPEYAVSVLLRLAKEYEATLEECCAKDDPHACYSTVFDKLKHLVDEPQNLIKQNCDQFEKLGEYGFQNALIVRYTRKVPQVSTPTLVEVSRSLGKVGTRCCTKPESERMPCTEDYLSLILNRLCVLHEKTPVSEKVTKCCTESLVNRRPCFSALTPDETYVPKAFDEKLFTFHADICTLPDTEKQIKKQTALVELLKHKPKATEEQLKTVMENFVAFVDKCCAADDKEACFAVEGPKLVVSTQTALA
How it was run: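 BSA tryptophan fluorescence quenching at pH 7.4 on binding of the compound. Data fitted as Stern–Volmer plots, and the slope of the linear fit was taken as the quenching constant.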

[8] = target: T1, Human immunodeficiency virus type 1 integrase; assay: Inhibition of HIV1 integrase using labelled oligonucleotide substrate by ELISA
[9] = target: T1, Human immunodeficiency virus type 1 integrase; assay: Inhibition of HIV1 integrase strand transfer activity using labelled oligonucleotide substrate by ELISA
[10] = target: T1, Human immunodeficiency virus type 1 integrase; assay: Inhibition of HIV1 integrase using labelled U5A/U5B double stranded DNA substrate

Row | IC50 [2] [µM] | IC50 [4] [µM] | Structure (SMILES) | CC50 [1] [µM] | EC50 [3] [µM] | Ratio CC50/EC50 [5] | IC50 [6] [µM] | K [7] | IC50 [8] [µM] | IC50 [9] [µM] | IC50 [10] [µM]
1 | 100 | 63.5 | O=C(/C=C/c1ccc(O)c(O)c1)O[C@H](Cc1ccc(O)c(O)c1)C(=O)O [ROSMARINIC ACID] | 55 | > 55 |  |  |  |  |  | 
2 |  |  | O=C(NCc1ccc(F)cc1)c1nc(N2CCCCS2(=O)=O)c2cccnc2c1O | 2.2 |  | 457 |  |  |  |  | 
3 |  | 54.7 | O=C(/C=C/c1ccc(O)c(O)c1)O[C@H](Cc1cc(O)c(O)cc1[N+](=O)[O-])C(=O)O | 160 | 39 | 4 | > 247 | 17460 10^3/M | 1.4 | 3.7 | 0.026

Row | Structure (SMILES) | IC50 [2] [µM] | IC50 [4] [µM] | CC50 [1] [µM] | EC50 [3] [µM] | Ratio CC50/EC50 [5] | IC50 [6] [µM] | K [7] | IC50 [8] [µM] | IC50 [9] [µM] | IC50 [10] [µM]
4 | O=C(/C=C/c1cc(O)c(O)cc1[N+](=O)[O-])O[C@H](Cc1cc(O)c(O)cc1[N+](=O)[O-])C(=O)O |  | 20.8 | 45.5 | 12 | 3.8 | 52.2 | 3300 10^3/M | 0.15 | 0.07 | 0.03
